The text below walks through data of ChEMBL document CHEMBL4043109, “Dual inhibitors of the human blood-brain barrier drug efflux transporters P-glycoprotein and ABCG2 based on the antiviral azidothymidine” (Bioorg Med Chem, 2017).

The source made the active and inactive calls. The calls are words filed in the database; no cut-off is given here.

Data set [1] in a line: Inhibition of P-gp in human MCF7/DX1 cells assessed as increase in calcein-AM accumulation incubated for 10 mins by flow cytometry. The format is cell-based. Particulars: MCF7/DX1, 10 min. The gist of the method:
(§1)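 MCF-7/DX1 cells (125,000, in suspension) were incubated at 37 °C for 10 min in BME containing 0.5 μM calcein-AM (final) plus increasing compound concentrations, with DMSO held at 5%. GF120918 1 μM served as positive control. IC50 was taken from mean fluorescence; triplicate.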

Data set [2] has as its target T1, Broad substrate specificity ATP-binding cassette transporter ABCG2 (Homo sapiens, UniProt Q9UNQ0).
T1 sequence (Q9UNQ0 whole entry): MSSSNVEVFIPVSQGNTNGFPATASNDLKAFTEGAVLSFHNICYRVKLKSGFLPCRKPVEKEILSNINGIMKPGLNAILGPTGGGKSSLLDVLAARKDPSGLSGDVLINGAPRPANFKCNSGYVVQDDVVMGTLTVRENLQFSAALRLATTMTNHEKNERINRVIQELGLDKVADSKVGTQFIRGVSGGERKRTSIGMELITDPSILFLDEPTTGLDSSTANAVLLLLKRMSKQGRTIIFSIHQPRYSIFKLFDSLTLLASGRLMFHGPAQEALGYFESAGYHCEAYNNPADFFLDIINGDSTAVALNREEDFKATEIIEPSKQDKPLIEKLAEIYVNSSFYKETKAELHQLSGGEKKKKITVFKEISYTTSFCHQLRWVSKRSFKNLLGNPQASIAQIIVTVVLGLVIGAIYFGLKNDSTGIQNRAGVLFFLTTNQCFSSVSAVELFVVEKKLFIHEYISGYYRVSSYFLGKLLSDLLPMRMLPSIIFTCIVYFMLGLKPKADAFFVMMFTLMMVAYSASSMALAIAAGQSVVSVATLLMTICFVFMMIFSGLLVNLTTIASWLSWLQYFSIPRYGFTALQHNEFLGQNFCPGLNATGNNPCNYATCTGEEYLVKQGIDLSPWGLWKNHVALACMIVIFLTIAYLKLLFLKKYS
In words: Inhibition of ABCG2 in human MCF7/FLV1000 cells assessed as increase in mitoxantrone accumulation incubated for 30 mins by flow cytometry. (In flow cytometry, cells or beads pass a laser one at a time.)

Data set [3] in a line: Cytotoxicity in human MCF-7 FLV1000 cells assessed as cell viability at […] uM incubated for 24 hrs by MTT assay. The format is cell-based. The note with it: read-out: Activity. Background: Tetrazolium assays rely on reduction of a dye to a coloured formazan, in cell work by metabolically active cells.
A short description of data set [4]: Cytotoxicity in human MCF7/DX1 cells assessed as cell viability at 2 uM incubated for 24 hrs by MTT assay. The format is cell-based. The note with it: read-out: Activity. The gist of the method:
(§2)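 MTT viability assay on MCF-7/FLV1000 (ABCG2-overexpressing, grown with 1000 nM flavopiridol) and MCF-7/DX1 (P-gp-overexpressing, grown with 1 μM doxorubicin) cells. Cells were exposed for 24 h to increasing dimer concentrations. Viability is the absorbance of treated cells relative to untreated cells.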

The nature of data set [5]: Cytotoxicity in human MCF-7 FLV1000 cells assessed as cell viability at 40 uM incubated for 24 hrs by MTT assay. Particulars: read-out: Activity. The format is cell-based. The gist of the method: as §2
For data set [6], the species on record is Homo sapiens. In words: Inhibition of P-gp in human MCF7/DX1 cells assessed as increase in calcein-AM accumulation at 500 uM incubated for 10 mins by flow cytometry. Format: cell-based. The gist of the method:
as §1

For data set [7], the target named is T1, Broad substrate specificity ATP-binding cassette transporter ABCG2. Put plainly: Inhibition of ABCG2 in human MCF7/FLV1000 cells assessed as increase in mitoxantrone accumulation at 400 uM incubated for 30 mins by flow cytometry. Particulars: 0.5 h.
Data set [8] has the same target. In words: Inhibition of ABCG2 in human MCF7/FLV1000 cells assessed as increase in mitoxantrone accumulation at 200 uM incubated for 30 mins by flow cytometry. Particulars: 0.5 h.
The species entered for data set [9] is Homo sapiens. Put plainly: Inhibition of P-gp in human MCF7/DX1 cells assessed as increase in calcein-AM accumulation at 400 uM incubated for 10 mins by flow cytometry. Format: cell-based. The gist of the method: as §1
Data set [10] deals with ATP-dependent translocase ABCB1 (Homo sapiens, UniProt P08183). In words: Inhibition of human MDR1 expressed in Sf9 cell membranes assessed as reduction in [125I]-IAAP binding incubated for 20 mins under UV light irradiation and measured after 30 mins by densitometry based photo-affinity labeling assay. The gist of the method: (§3)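 Crude Sf9 membranes, from baculovirus infection expressing P-gp (25 µg) or ABCG2 (40 µg), were preincubated 10 min at room temperature in the dark. Buffer was 50 mM Tris pH 7.5 with 1% aprotinin, 1 mM DTT and 2 mM AEBSF. Additions were compound (in DMSO) and [125I]-IAAP, ~2200 Ci/mmol. Controls were 2.5% DMSO and GF120918 (10 µM for P-gp, 20 µM for ABCG2). Samples were UV-irradiated at 365 nm for 20 min on ice, then held 30 min in Laemmli buffer. Bands were resolved on 7.5% SDS-PAGE, autoradiographed and quantified as % of DMSO control to give IC50.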
Chain of ATP-dependent translocase ABCB1 (P08183 whole entry): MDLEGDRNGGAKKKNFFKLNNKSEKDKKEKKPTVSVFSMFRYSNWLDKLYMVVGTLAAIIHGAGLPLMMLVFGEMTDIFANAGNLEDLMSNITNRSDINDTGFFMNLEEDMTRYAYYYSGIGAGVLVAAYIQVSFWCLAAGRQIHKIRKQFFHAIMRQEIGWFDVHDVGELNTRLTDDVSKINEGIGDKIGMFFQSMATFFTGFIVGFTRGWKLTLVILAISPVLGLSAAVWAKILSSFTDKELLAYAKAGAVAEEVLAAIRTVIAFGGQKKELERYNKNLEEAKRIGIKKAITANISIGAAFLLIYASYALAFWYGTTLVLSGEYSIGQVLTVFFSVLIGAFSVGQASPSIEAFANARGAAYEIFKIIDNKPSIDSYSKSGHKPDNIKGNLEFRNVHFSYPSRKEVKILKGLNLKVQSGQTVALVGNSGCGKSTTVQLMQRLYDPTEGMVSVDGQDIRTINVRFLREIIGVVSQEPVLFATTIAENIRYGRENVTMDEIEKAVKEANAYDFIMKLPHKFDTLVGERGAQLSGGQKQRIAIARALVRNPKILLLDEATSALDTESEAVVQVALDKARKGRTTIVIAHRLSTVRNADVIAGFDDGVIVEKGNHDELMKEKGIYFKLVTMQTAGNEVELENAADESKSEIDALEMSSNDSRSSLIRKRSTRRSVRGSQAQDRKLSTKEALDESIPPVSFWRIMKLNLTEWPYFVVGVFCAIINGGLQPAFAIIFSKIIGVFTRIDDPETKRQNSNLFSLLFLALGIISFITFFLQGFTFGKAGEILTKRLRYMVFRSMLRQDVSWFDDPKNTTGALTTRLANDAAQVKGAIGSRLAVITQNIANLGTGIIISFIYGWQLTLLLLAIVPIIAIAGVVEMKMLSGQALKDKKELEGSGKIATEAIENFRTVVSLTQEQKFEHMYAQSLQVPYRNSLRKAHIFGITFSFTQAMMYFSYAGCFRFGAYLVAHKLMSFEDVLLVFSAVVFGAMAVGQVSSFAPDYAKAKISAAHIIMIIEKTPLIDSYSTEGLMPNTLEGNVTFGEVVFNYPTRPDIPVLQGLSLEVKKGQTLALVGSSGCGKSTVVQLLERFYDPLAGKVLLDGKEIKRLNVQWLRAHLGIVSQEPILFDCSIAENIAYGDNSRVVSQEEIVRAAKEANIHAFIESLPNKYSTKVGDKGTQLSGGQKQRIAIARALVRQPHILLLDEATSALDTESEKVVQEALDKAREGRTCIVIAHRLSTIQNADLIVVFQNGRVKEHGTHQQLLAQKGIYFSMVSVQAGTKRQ

For data set [11], the target named is T1, Broad substrate specificity ATP-binding cassette transporter ABCG2. Put plainly: Inhibition of human ABCG2 expressed in Sf9 cell membranes assessed as reduction in [125I]-IAAP binding incubated for 20 mins under UV light irradiation and measured after 30 mins by densitometry based photo-affinity labeling assay. The gist of the method:
as §3

Data set [12] is described as follows: Cytotoxicity in human MCF7/DX1 cells assessed as cell viability at 2.3 uM incubated for 24 hrs by MTT assay. Format: cell-based. The note with it: read-out: Activity. The gist of the method:
as §2

The term IC50 denotes the concentration that gives 50% inhibition.

On to `Cc1cn([C@H]2C[C@H](N=[N+]=[N-])[C@@H](COC(=O)CCCCCCCCC(=O)OC[C@H]3O[C@@H](n4cc(C)c(=O)[nH]c4=O)C[C@@H]3N=[N+]=[N-])O2)c(=O)[nH]c1=O`, for which the IC50 in [1] is 11.3 µM; in data set [2], 28.2 µM.

Regarding `Cc1cn([C@H]2C[C@H](N=[N+]=[N-])[C@@H](COC(=O)CCCCCCCCCCCCC(=O)OC[C@H]3O[C@@H](n4cc(C)c(=O)[nH]c4=O)C[C@@H]3N=[N+]=[N-])O2)c(=O)[nH]c1=O`, the IC50 in [1] is 2 µM; in [2], 13.3 µM. For the same molecule, the viability at 24 h, 13.3 µM in data set [3] is more than 95%. Moreover, the viability at 24 h, 2 µM in data set [4] was more than 95%. The viability at 24 h, 40 µM in [5] came to 60%.

Turning to `Cc1cn([C@H]2C[C@H](N=[N+]=[N-])[C@@H](CO)O2)c(=O)[nH]c1=O` [ZIDOVUDINE], the inhibition entry in the data set listed under Homo sapiens [6] was “inactive”. In addition, the “inhibition (INH)” value in data set [7] is “Not Active”.

For `Cc1cn([C@H]2C[C@H](N=[N+]=[N-])[C@@H](COC(=O)CCCCCC(=O)OC[C@H]3O[C@@H](n4cc(C)c(=O)[nH]c4=O)C[C@@H]3N=[N+]=[N-])O2)c(=O)[nH]c1=O`, the IC50 in data set [1] is more than 200 µM. Besides, in [8], the “inhibition (INH)” value is “Not Active”.

On to `Cc1cn([C@H]2C[C@H](N=[N+]=[N-])[C@@H](COC(=O)CCC(=O)OC[C@H]3O[C@@H](n4cc(C)c(=O)[nH]c4=O)C[C@@H]3N=[N+]=[N-])O2)c(=O)[nH]c1=O`, for which the inhibition result in the data set listed under Homo sapiens [9] was “inactive”. In addition, in [8], the “inhibition (INH)” value is given as “Not Active”.

Take `Cc1cn([C@H]2C[C@H](N=[N+]=[N-])[C@@H](COC(=O)CCCCCCCCCCC(=O)OC[C@H]3O[C@@H](n4cc(C)c(=O)[nH]c4=O)C[C@@H]3N=[N+]=[N-])O2)c(=O)[nH]c1=O`: the half-maximal inhibitory concentration (IC50) in data set [1] is 2.3 µM; in data set [10] it was 9.3 µM; in data set [11], 4.3 µM; in [2], 11.5 µM. For the same molecule, the “inhibition (INH)” value in data set [10] (human, 20 min) is reported as “Dose-dependent effect”; in [11] (human, 20 min), “Dose-dependent effect”. The viability at 24 h, 2.3 µM in data set [12] was more than 95%. The viability at 24 h, 11.5 µM in data set [3] was more than 95%.
